Measurements: ChEMBL document CHEMBL1148649, “Effect of various pyrimidines possessing the 1-[(2-hydroxy-1-(hydroxymethyl)ethoxy)methyl] moiety, able to mimic natural 2'-deoxyribose, on wild-type and mutant hepatitis B virus replication” (J Med Chem, 2006)

Key:
Hepatitis B virus [1] = experiment: Antiviral activity against wild type HBV in human hepatoma 2.2.15 cells at 10 ug/mL; assay type: functional; details: HepG2 2.2.15
Outline: (§1)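 HBV-transfected human 2.2.15 cells were treated with compounds. Intracellular HBV DNA was quantified by dot blot hybridization. EC50 is the µM concentration that reduces viral DNA to 50% of untreated infected controls. The fixed-dose value is % inhibition at 10 µg/mL against untreated infected controls. Lamivudine and abacavir served as references.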

Duck hepatitis B virus [2] = experiment: Antiviral activity against duck HBV in primary duck hepatocytes at 10 ug/mL; assay type: functional; details: Hepatocyte
Outline: (§2)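 Primary hepatocyte cultures from congenitally DHBV-infected ducks were exposed to compounds. Intracellular viral DNA was measured by dot blot hybridization. EC50 is the µM concentration that cuts viral DNA to 50% of untreated infected controls. The single-point value is % inhibition of viral DNA at 10 µg/mL against untreated infected controls.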

Vero = experiment: Cytotoxicity against Vero cell line; assay type: functional; details: Chlorocebus sabaeus
Outline: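 Vero cell viability was measured by MTT after 3 days of compound exposure. CC50 is the concentration giving 50% loss of viability versus untreated control. ">" marks values where 50% was not reached at the highest concentration tested.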

HepG2 = experiment: Cytotoxicity against human HepG2 cell line; assay type: functional
Outline: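 HepG2 cells were exposed to compounds for 3 days and viability was measured. CC50 is the concentration lowering viability by 50% versus untreated control. ">" means 50% was not reached at the highest concentration tested.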

Duck hepatitis B virus [3] = experiment: Antiviral activity against duck HBV in primary duck hepatocytes; assay type: functional, organism-based; details: Hepatocyte; outline: as §2
Hepatitis B virus [4] = experiment: Antiviral activity against wild type HBV in human hepatoma 2.2.15 cells; assay type: functional, organism-based; details: HepG2 2.2.15; outline: as §1
Hepatitis B virus [5] = experiment: Antiviral activity against HBV L180M/M204V mutant transfected in D88 cell line at 10 ug/mL; assay type: functional
Outline: (§3)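 Mutant-HBV-transfected HepG2 lines: B1 carries M204I, D88 carries L180M/M204V. Cells are exposed to compound at 10 µg/mL. Intracellular viral DNA is quantified by dot blot hybridization. Results are given as percent inhibition of viral DNA relative to untreated infected controls.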

Hepatitis B virus [6] = experiment: Antiviral activity against HBV M204I mutant transfected in B1 cell line at 10 ug/mL; assay type: functional; outline: as §3
Hepatitis B virus [7] = experiment: Antiviral activity against HBV L180M/M204V mutant transfected in D88 cell line; assay type: functional, organism-based
Outline: (§4)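 HepG2 human hepatoma cells stably transfected with mutant HBV genome: B1 line carries M204I, D88 line carries L180M/M204V. Culture, compound treatment and read-out are as for 2.2.15 cells. Intracellular viral DNA is measured by dot blot hybridization. EC50 is the concentration (µM) that reduces viral DNA to 50% of untreated infected controls.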

Hepatitis B virus [8] = experiment: Antiviral activity against HBV M204I mutant transfected in B1 cell line; assay type: functional, organism-based; outline: as §4
Hepatitis C virus = experiment: Antiviral activity against hepatitis C virus; assay type: functional, organism-based, Hepacivirus hominis

EC50 (Hepatitis B virus [4]) [µM]	EC50 (Hepatitis C virus) [µM]	SMILES	inhibition at 10 µg/mL (Hepatitis B virus [1]) [%]	inhibition at 10 µg/mL (Duck hepatitis B virus [2]) [%]	CC50 (Vero) [µM]	CC50 (HepG2) [µM]	EC50 (Duck hepatitis B virus [3]) [µM]	inhibition at 10 µg/mL (Hepatitis B virus [5]) [%]	inhibition at 10 µg/mL (Hepatitis B virus [6]) [%]	EC50 (Hepatitis B virus [7]) [µM]	EC50 (Hepatitis B virus [8]) [µM]
> 38.3		O=c1[nH]c(=O)n(COC(CO)CO)cc1[N+](=O)[O-]	40	45	> 383	> 383	> 38.3				
> 46		O=c1cnn(COC(CO)CO)c(=O)[nH]1	32	41	> 460	> 460	> 46				
> 32.3		COc1nc(=O)n(COC(CO)CO)cc1Br	35	45	> 323	> 323	> 32.3				
> 43.2		Nc1cn(COC(CO)CO)c(=O)[nH]c1=O	30	37	> 432	> 432	> 43.2				
> 33.8		O=c1[nH]c(=O)n(COC(CO)CO)cc1Br	40	48	> 338	> 338	> 33.8				
> 43.2		Cc1nn(COC(CO)CO)c(=O)[nH]c1=O	37	45	> 432	> 432	> 43.2				
30		O=c1[nH]c(=O)n(COC(CO)CO)cc1/C=C/Br	53	75	> 311	> 311	3				
> 28		Cc1c(I)c(=O)[nH]c(=O)n1COC(CO)CO [IODMETACYCLUR]	38	44	> 280	> 280	> 28				
> 42.7		O=c1[nH]c(=O)n(COC(CO)CO)cc1F	26	24	> 427	> 427	> 42.7				
> 41		CCc1cn(COC(CO)CO)c(=O)[nH]c1=O	30	35	> 410	> 410	> 41				
> 38.4		O=c1[nH]c(=O)n(COC(CO)CO)cc1CCO	28	25	> 384	> 384	> 38.4				
	132	Nc1nc(=O)n(COC(CO)CO)cc1F	0	20	> 429	> 429	> 42.9				
> 43.4		Cc1cn(COC(CO)CO)c(=O)[nH]c1=O	37	45	> 434	> 434	> 43.4				

Continued, compound first:

SMILES	EC50 (Hepatitis B virus [4]) [µM]	EC50 (Hepatitis C virus) [µM]	inhibition at 10 µg/mL (Hepatitis B virus [1]) [%]	inhibition at 10 µg/mL (Duck hepatitis B virus [2]) [%]	CC50 (Vero) [µM]	CC50 (HepG2) [µM]	EC50 (Duck hepatitis B virus [3]) [µM]	inhibition at 10 µg/mL (Hepatitis B virus [5]) [%]	inhibition at 10 µg/mL (Hepatitis B virus [6]) [%]	EC50 (Hepatitis B virus [7]) [µM]	EC50 (Hepatitis B virus [8]) [µM]
Nc1ccn(COC(CO)CO)c(=O)n1			0	0	> 465	> 465					
Nc1nc(NC2CC2)c2ncn([C@H]3C=C[C@@H](CO)C3)c2n1 [ABACAVIR]								72	80		
O=c1[nH]c(=O)n(COC(CO)CO)cc1CO			0	0	> 406	> 406					
Cc1c(Br)c(=O)[nH]c(=O)n1COC(CO)CO	32.4		55	73	> 324	> 324	16.2	30	51	> 32.4	32.4
O=c1[nH]c(=O)n(COC(CO)CO)cc1Cl	20		60	69	> 400	> 400	4	40	56	> 40	20
Cc1nn(COC(CO)CO)c(=S)[nH]c1=O			0	25	> 404	> 404	> 40.4				
Nc1ccn([C@@H]2CS[C@H](CO)O2)c(=O)n1 [LAMIVUDINE]			88	96				30	45		> 44
Cc1cc(=O)[nH]c(=O)n1COC(CO)CO			0	27	> 434	> 434	> 43.4				
O=c1ccn(COC(CO)CO)c(=O)[nH]1			0	0	> 462	> 462					
